Results reported in ChEMBL document CHEMBL4665666, “Discovery and characterization of trypanocidal cysteine protease inhibitors from the 'malaria box'” (Eur J Med Chem, 2019).

How the values were obtained:
[1] = molecular target: Cruzipain (Trypanosoma cruzi) (UniProt P25779); assay: Inhibition of recombinant Trypanosoma cruzi cruzain at 5 uM using Z-FR-AMC as substrate and measured at 12 sec interval for 5 mins without preincubation by fluorimetric analysis relative to control
Method in brief: (§1)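 Recombinant rhodesain or cruzain (1 nM) in 0.1 M sodium acetate pH 5.5, 0.01% Triton X-100, 1 mM β-mercaptoethanol. Compound at a single concentration, either without or after 10 min enzyme pre-incubation. Inhibition is relative to DMSO, with E-64 as positive control. Done in duplicate (primary screen) or triplicate.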

[2] = molecular target: Cruzipain (Trypanosoma cruzi) (UniProt P25779); assay: Inhibition of recombinant Trypanosoma cruzi cruzain at 5 uM using Z-FR-AMC as substrate preincubated for 10 mins followed by substrate addition and measured at 12 sec interval for 5 mins by fluorimetric analysis relative to control; details: time 15.0 min; method in brief: as §1
[3] = molecular target: Rhodesain (Trypanosoma brucei rhodesiense) (UniProt Q95PM0); assay: Inhibition of recombinant Trypanosoma brucei rhodesain expressed in Pichia pastoris at 5 uM using Z-FR-AMC as substrate and measured at 12 sec interval for 5 mins without preincubation by fluorimetric analysis relative to control; method in brief: as §1
Chain of Rhodesain (Trypanosoma brucei rhodesiense) (Q95PM0 1-450): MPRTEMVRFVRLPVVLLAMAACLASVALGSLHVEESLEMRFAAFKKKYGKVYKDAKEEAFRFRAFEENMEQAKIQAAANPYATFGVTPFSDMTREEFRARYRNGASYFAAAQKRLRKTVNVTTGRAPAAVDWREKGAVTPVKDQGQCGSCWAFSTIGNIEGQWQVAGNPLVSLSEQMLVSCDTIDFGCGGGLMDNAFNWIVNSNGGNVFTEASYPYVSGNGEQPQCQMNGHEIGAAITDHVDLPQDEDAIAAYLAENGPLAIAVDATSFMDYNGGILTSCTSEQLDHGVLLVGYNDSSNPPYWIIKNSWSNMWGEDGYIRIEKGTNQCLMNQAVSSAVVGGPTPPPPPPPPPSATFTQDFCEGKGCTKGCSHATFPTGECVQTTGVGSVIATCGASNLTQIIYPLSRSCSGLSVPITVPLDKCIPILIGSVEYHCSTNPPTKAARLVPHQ

[4] = molecular target: Rhodesain (Trypanosoma brucei rhodesiense) (UniProt Q95PM0); assay: Inhibition of recombinant Trypanosoma brucei rhodesain expressed in Pichia pastoris at 5 uM using Z-FR-AMC as substrate preincubated for 10 mins followed by substrate addition and measured at 12 sec interval for 5 mins by fluorimetric analysis relative to control; details: time 15.0 min; method in brief: as §1

Chain of Cruzipain (Trypanosoma cruzi) (P25779 123-467 limits assumed): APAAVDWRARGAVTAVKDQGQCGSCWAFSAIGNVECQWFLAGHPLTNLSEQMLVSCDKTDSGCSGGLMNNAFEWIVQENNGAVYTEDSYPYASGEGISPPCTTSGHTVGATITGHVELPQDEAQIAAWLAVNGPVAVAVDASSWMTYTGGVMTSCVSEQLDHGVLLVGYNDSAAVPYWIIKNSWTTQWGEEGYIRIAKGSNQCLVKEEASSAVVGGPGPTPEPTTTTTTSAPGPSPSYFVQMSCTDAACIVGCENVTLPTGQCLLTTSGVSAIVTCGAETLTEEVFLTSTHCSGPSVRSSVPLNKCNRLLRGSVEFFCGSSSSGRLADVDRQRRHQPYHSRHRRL

SMILES | inhibition [1] [%] | inhibition [2] [%] | inhibition [3] [%] | inhibition [4] [%]
O=C(NC1CCN(Cc2ccccc2)CC1)c1cc(-c2ccncc2)nc2ccc(Cl)cc12 | 15.2 | 56.5 | 20.9 | 41.2
CC(C)OCc1cc(CN2CCN(c3cccc(Cl)c3)CC2)c(O)c2ncccc12 | 49 | 98.2 | 8.3 | 83.7
CC(C)(C)c1ccc2c(c1)CN(Cc1ccc(Cl)cc1)CO2 | 52.3 | 51.5 | 28.8 | 61.3
COc1ccc(OC)c(C2C3=C(CC(C)(C)CC3=O)N(c3ccc(Cl)c(Cl)c3)C3=C2C(=O)CC(C)(C)C3)c1 | 28.5 | 72 | 16.6 | 53.3
Cc1ccccc1OCCSc1nc2ccc(NC(=O)c3ccccc3)cc2s1 | 52.3 | 76.7 | 48.3 | 59
CCOc1ccc(C2N(C)c3ccccc3N2C)cc1 | 21.8 | 48.3 | 30.3 | 57.7
COc1ccc(/C=C2/SC(=Nc3ccccc3)NC2=O)cc1 | 43.1 | 73.8 | 35.6 | 70.5
Nc1ccc(-c2nc3cc(Oc4ccc(Oc5ccc6[nH]c(-c7ccc(N)cc7)nc6c5)cc4)ccc3[nH]2)cc1 | 88.6 | 91.5 | 13.3 | 78.2
CCCCCCc1cc2cc(-c3csc(/C=C/c4ccccc4)n3)c(=O)oc2cc1O | 8.9 | 38.3 | 28.6 | 51.2
CCOC(=O)c1cnc2ccc(CC)cc2c1O | 6 | 5.8 | 0 | 52.4
Fc1ccc2[nH]c3c(NCCCN4CCOCC4)ncnc3c2c1 | 50.7 | 63.9 | 17.6 | 41.6
COc1ccccc1C(=O)ON=C(N)Cc1cccc2ccccc12 | 32 | 54.9 | 1.4 | 54.3
COc1nc(Nc2ccc(C(C)C)cc2)nc(OC)n1 | 16.8 | 44.2 | 25.9 | 53.8
Cc1ccnc(NC(c2cccc(OCc3ccccc3)c2)c2ccc3cccnc3c2O)c1 (stereo not drawn) | 6.7 | 51.3 | 0 | 16.2
COc1ccc(-c2nc3cc(Cc4ccc5[nH]c(-c6ccc(OC)cc6)nc5c4)ccc3[nH]2)cc1 | 100 | 79.9 | 98.6 | 98.7
CCCCCC(=O)N1c2ccccc2N=C2CC(c3ccc(OC)c(OC)c3)CC(O)=C2C1c1ccc(C(F)(F)F)cc1 (stereo not drawn) | 17 | 50.7 | 26.7 | 46.4
O=C(c1ccccc1F)N(Cc1ccc(Cl)cc1)c1ccccn1 | 40.7 | 91.6 | 45.8 | 75
CCCc1c(CC)c(=N)c2ccccc2n1C | 21.5 | 54.8 | 29.4 | 59.5
O=C(Nc1cccc(-c2nc3ccccc3[nH]2)c1)c1cccc(NC(=O)c2ccco2)c1 | 96.7 | 94.7 | 40.1 | 53.9
CCOc1cc(CNC(C)C(O)c2ccccc2)cc(Cl)c1OCC (stereo not drawn) | 21.7 | 46.8 | 32.9 | 61.8
Oc1ccc(C(=C(Cl)Cl)c2ccc(O)cc2)cc1 | 31.1 | 60.5 | 22.6 | 62.1
Cc1ccc(Nc2nc(-c3ccccn3)cs2)cc1 | 17.3 | 19.8 | 4.7 | 80.9
Cc1ccc(N2C(=O)C3C(C2=O)C2(c4ccccc4)C(=O)C3(c3ccccc3)C(c3ccccc3)=C2c2ccccc2)cc1 (stereo not drawn) | 9.2 | 33.6 | 22.3 | 56.3
Cn1c(=O)c2cc(C(=O)NCCCN3CCCCCC3)sc2c2ccccc21 | 22.9 | 50.5 | 22.4 | 41.3
CCc1ccc(Nc2cc(C)c3ccc(O)cc3n2)cc1 | 32.8 | 55 | 36.5 | 38.1
COCCN(C(=O)Cc1cccs1)C(C(=O)NCc1ccc(OC)cc1)c1ccc(C(C)C)cc1 (stereo not drawn) | 40.6 | 67.5 | 38.5 | 86.7

SMILES | inhibition [1] [%] | inhibition [2] [%] | inhibition [3] [%] | inhibition [4] [%]
COc1ccc(C(=O)NC(c2ccccc2Cl)c2cc(Cl)c3cccnc3c2O)cc1 (stereo not drawn) | 17.1 | 100 | 29.4 | 49.4
COc1cc(OC)c(N(C)C(=O)c2cc3c(s2)-c2ccccc2S(=O)(=O)C3)cc1Cl | 6.4 | 38.1 | 20.7 | 57.9
CCCCCn1c(=N)n(CC(O)COc2cccc(C)c2)c2ccccc21 (stereo not drawn) | 55.2 | 87.2 | 40.2 | 69.9
COc1cc2c3cc1Oc1c(OC)c(OC)cc4c1C(Cc1ccc(O)c(c1)Oc1ccc(cc1)CC3N(C)CC2)N(C)CC4 (stereo not drawn) | 22.4 | 41.7 | 19.7 | 51.4
O=C(O)C1Cc2c([nH]c3ccccc23)C(c2ccc(Cl)cc2Cl)N1 (stereo not drawn) | 5 | 9.5 | 0.7 | 78.6
COc1ccc(CNC(=O)c2cc3c(=O)n4ccccc4nc3n(CCc3ccccc3)c2=N)cc1 | 45.7 | 69.9 | 43.5 | 66.9
COc1cccc(C(=O)NC(c2ccc(C)cc2)c2cc(Cl)c3cccnc3c2O)c1 (stereo not drawn) | 8.7 | 54.5 | 31.4 | 43.9
O=C1c2ccccc2-c2nnc(-c3ccc(Br)cc3)cc21 | 47.8 | 96.3 | 32.7 | 68.8
O=C(NC1CCN(Cc2ccccc2)CC1)c1cc(C(=O)NC2CCN(Cc3ccccc3)CC2)cc(C(=O)NC2CCN(Cc3ccccc3)CC2)c1 | 41 | 60.5 | 45.4 | 49.2
Clc1ccc2[nH]c3c(NCCCN4CCOCC4)ncnc3c2c1 | 67 | 62.5 | 48.9 | 72.9
O=C(CSc1ccc2nnc(-c3cccc(F)c3)n2n1)Nc1ccc2c(c1)OCO2 | 10.2 | 67.7 | 10.3 | 61.6
COc1cc(C(=O)ON=C(N)Cc2cccc3ccccc23)cc(OC)c1OC | 14 | 51.1 | 0 | 46.8
COc1ccc(/C=C2/SC(Nc3ccc(F)cc3)=NC2=O)c(OC)c1 | 29.3 | 54.4 | 21.4 | 54.8
COc1ccc(NC(=O)C2c3ccccc3C(=O)N(CC(C)C)C2c2cccs2)cc1 (stereo not drawn) | 3.3 | 0 | 0.1 | 78.7
CCC(C)NCC(O)(c1ccc(Cl)cc1)c1ccc(Cl)cc1 (stereo not drawn) | 32 | 67.2 | 29.1 | 80.9
CCCOCc1cc(CN2CCN(c3cccc(Cl)c3)CC2)c(O)c2ncccc12 | 37.1 | 75.3 | 36.4 | 87.6
Nc1ccc(-c2nc3cc(Cc4ccc5[nH]c(-c6ccc(N)cc6)nc5c4)ccc3[nH]2)cc1 | 20.2 | 98.2 | 86.6 | 90.1
CCN(CC)CCNc1ncnc2c1[nH]c1ccc(Br)cc12 | 57 | 28.5 | 27.5 | 2.7
COc1ccc(C(=O)NC(c2ccc(Cl)cc2Cl)c2cc(Cl)c3cccnc3c2O)cc1 (stereo not drawn) | 77.6 | 49.5 | 27.9 | 20.2
O=C(Nc1ccc(-c2nc3ccccc3[nH]2)cc1)c1ccc(Cl)c(Cl)c1 | 17.4 | 86.9 | 42.8 | 18.3
CCOc1ccccc1CNC(=O)C1c2ccccc2C(=O)N(CC(C)C)C1c1cccs1 (stereo not drawn) | 45.6 | 55.7 | 34.3 | 71.4
COc1ccc(C2c3ccc4ccccc4c3Oc3ncn(CCCN(C)C)c(=N)c32)cc1 (stereo not drawn) | 55.6 | 73.2 | 60.9 | 77.8
CC(O)(c1ccc(Cl)cc1)C(CN1CCCCC1)c1ccccc1 (stereo not drawn) | 11.9 | 54.1 | 13.9 | 50.4
COc1ccc(C2c3ccc4ccccc4c3Oc3ncn(CCCn4ccnc4)c(=N)c32)cc1OC (stereo not drawn) | 41.8 | 59.5 | 33.4 | 41
O=C(Nc1ccc(-c2nc3cc(NC(=O)c4ccc(Cl)cc4)ccc3[nH]2)cc1)c1ccc(Cl)cc1 | 15 | 35.3 | 4.6 | 56.1
CN(N=O)C1=C(NC2CCCCC2)C(=O)c2ccccc2C1=O | 34.8 | 68.2 | 38.7 | 39.5
